Measured values taken from article PMC7127848 (Drug Design, Development and Therapy, 2020).
In brackets after ≈: the same amount, converted by molar mass. Several values for one entry are separate records, joined by “and”; a condition that tells them apart may be missing. Equal values may be shown once. Entries after “also recorded” stand apart in the source; their conditions may differ.

What was measured:
[1] = Thermodynamic solubility, shake-flask method; type: physicochemical; details: room temperature
How it was run: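 Shake-flask method: excess test compound shaken in solvent at room temperature for 72 h after saturation. Centrifuged (18,879 rcf, 10 min) and filtered through 0.22 μm. Dissolved compound quantified by HPLC-UV, in triplicate.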

[2] = Solution state pH stability in USP buffers; type: physicochemical; details: aqueous media pH 1-10, 37°C, up to 48 hrs
How it was run: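 Test compound added from DMSO to USP buffers with 0.2% v/v Tween 80: 0.2 M HCl (pH 1–2), 0.2 M acetate (pH 3–5), 0.2 M phosphate (pH 6–8), carbonate (pH 9–10). Held in a 37°C water bath. Aliquots at set times assayed by HPLC-UV for compound remaining. Degradation rate constant derived per buffer.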

Stability in plasma [3] = type: in vitro ADME; details: CD-1, mouse
How it was run: (§1)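 Test compound at 1 μM incubated at 37°C for up to 4 h in plasma. Sources: CD-1 mouse, SD rat (fresh, from male rats), monkey or human. Aliquots at set times quenched with acetonitrile containing clioquinol as internal standard. Centrifuged at 18,879 rcf for 5 min, and supernatant assayed by LC-MS/MS for compound remaining.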

Stability in plasma [4] = type: in vitro ADME; details: SD, rat
How it was run: as §1

Stability in plasma [5] = type: in vitro ADME; details: rhesus, monkey
How it was run: as §1

Stability in plasma [6] = type: in vitro ADME; details: human
How it was run: as §1

Blood-plasma partition = type: in vitro ADME; details: SD rat blood, 1 μM, 37°C, 1 hr, mean ± SEM
How it was run: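 Test compound spiked into fresh whole SD rat blood at 1 μM final and held 1 hr at 37°C. Plasma separated by centrifugation (15 min, 4°C, 1750 rcf). Blood and plasma assayed by LC-MS/MS. B/P taken as mean peak-area ratio in blood over plasma. Its SEM was propagated as the square root of summed squared SEM/mean terms, multiplied by B/P.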

[7] = Plasma protein binding, centrifugal ultrafiltration; type: in vitro ADME; details: Sprague-Dawley, rat, Fraction bound to plasma protein, mean ± SD
[8] = Microsome metabolic stability and predicted hepatic clearance; type: in vitro ADME; details: CD-1, mouse, liver microsomes, pH 7.4
How it was run: (§2)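 Liver microsomes (0.5 mg/mL) incubated with 3 µM test compound in 50 mM phosphate buffer, pH 7.4. After 3 min pre-incubation at 37°C, 5 mM NADPH started the reaction. Samples at 0, 5, 15, 30, 45 and 60 min, quenched in acetonitrile with internal standard, then LC-MS/MS. NADPH-free controls sampled at 0 and 60 min.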

[9] = as above; type: in vitro ADME; details: Sprague-Dawley (SD), rat, liver microsomes, pH 7.4
How it was run: as §2

[10] = as above; type: in vitro ADME; details: cynomolgus monkey, liver microsomes, pH 7.4
How it was run: as §2

[11] = as above; type: in vitro ADME; details: human, liver microsomes, pH 7.4
How it was run: as §2

CYP1A2 = target: T1, CYP1A2 (Homo sapiens, UniProt P05177); test: CYP reaction phenotyping with rhCYP; type: in vitro ADME
T1 sequence (P05177 1-516): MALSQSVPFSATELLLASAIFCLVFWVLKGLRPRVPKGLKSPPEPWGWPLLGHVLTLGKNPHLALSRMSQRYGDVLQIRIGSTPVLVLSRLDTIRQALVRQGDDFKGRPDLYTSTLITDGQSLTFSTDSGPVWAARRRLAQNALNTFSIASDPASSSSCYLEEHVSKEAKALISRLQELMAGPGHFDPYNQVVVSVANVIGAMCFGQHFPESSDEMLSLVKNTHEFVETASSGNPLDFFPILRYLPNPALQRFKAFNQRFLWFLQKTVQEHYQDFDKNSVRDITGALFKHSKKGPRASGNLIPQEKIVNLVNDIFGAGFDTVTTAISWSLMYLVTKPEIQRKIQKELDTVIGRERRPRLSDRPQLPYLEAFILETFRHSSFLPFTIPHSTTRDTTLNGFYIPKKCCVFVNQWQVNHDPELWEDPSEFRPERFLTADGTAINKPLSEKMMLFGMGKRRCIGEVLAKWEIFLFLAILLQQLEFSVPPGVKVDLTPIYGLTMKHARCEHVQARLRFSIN
How it was run: (§3)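 Recombinant human CYP (200 pmol) with 1 µM test compound in 100 mM K2HPO4/10 mM MgCl2, pH 7.4, pre-incubated. Reaction started with 1 mM NADPH. DMSO kept ≤0.1% v/v and acetonitrile ≤1% v/v. Samples at 0, 5, 15, 30 and 60 min, stopped with acetonitrile containing internal standard, then centrifuged. Negative controls lacked NADPH, used insect control cells, or both.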

CYP2D6 = CYP2D6 (Homo sapiens, UniProt P10635); test: CYP reaction phenotyping with rhCYP; type: in vitro ADME
How it was run: as §3

CYP2C8 = target: T2, CYP2C8 (Homo sapiens, UniProt P10632); test: CYP reaction phenotyping with rhCYP; type: in vitro ADME; details: rhCYP2C8
T2 sequence (P10632 1-490): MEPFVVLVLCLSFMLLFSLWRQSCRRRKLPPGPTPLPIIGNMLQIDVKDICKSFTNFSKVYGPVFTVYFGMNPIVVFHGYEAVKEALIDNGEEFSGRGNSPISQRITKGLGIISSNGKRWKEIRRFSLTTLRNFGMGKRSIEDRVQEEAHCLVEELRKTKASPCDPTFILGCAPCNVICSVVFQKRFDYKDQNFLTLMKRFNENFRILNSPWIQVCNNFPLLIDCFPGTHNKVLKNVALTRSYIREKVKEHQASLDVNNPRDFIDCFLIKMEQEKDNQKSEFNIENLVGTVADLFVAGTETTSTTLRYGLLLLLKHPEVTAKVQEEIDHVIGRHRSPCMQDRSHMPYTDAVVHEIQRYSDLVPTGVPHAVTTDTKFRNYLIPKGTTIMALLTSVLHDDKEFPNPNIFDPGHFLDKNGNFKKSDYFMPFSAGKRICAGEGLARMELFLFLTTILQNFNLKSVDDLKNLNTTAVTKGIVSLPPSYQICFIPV
How it was run: as §3

[12] = Pharmacokinetics and bioavailability in SD rats; type: in vivo; details: Sprague-Dawley, rat, plasma
How it was run: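 Male SD rats (300–350 g), cannulated under anesthesia the day before, n = 3 per group. Single dose of 2 mg/kg IV bolus, 20 mg/kg PO (fasted ≥12 h) or 10 mg/kg SC. Co-solvent formulation diluted 5-fold with saline (IV, SC) or water (PO). Blood taken 0.08–48 h, plasma by LC-MS/MS. Non-compartmental analysis; F from dose-normalised extravascular versus IV AUC.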

[13] = Human hepatic clearance by single species scaling using liver blood flow; details: single species (SD rat) scaling of in vivo clearance and liver blood flow
[14] = cited from earlier work
[15] = in vivo pharmacokinetic studies; cited from earlier work
[16] = tested on: Mycobacterium tuberculosis; details: cited from earlier work
[17] = tested on: MtMetAPs (MtMetAP1a and MtMetAP1c); details: both MtMetAPs over human MetAPs; cited from earlier work
[18] = cited from earlier work; remark: listed apart in the source

Sequence of CYP2D6 (P10635 whole entry): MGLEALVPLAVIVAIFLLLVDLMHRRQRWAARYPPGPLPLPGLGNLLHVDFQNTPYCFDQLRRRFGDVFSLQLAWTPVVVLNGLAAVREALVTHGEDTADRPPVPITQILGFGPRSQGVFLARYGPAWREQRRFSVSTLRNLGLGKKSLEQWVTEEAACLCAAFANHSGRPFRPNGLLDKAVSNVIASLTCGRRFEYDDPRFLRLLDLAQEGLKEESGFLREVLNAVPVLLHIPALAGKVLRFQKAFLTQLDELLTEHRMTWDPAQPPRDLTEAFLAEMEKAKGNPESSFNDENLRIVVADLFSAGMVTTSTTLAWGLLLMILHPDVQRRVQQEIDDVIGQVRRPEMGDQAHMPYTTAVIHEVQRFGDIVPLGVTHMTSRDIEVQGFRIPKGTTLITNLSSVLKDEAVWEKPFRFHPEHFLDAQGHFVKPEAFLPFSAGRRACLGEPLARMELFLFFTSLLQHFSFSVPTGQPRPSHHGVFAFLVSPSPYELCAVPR

For `Oc1c(Br)cc(Cl)c2cccnc12` [CLBQ14, 7-bromo-5-chloroquinolin-8-ol], the Solubility ([1]; water (pH 7)) was 0.07 mg/mL (≈ 271 µM), the solubility at 72 h ([1]; water, pH 7, Solubility) was less than 70 µg/mL and the “Stability in aqueous media” value [2] was “relatively stable”. It also gave a recovery at 4 h, 1 μM (Stability in plasma [3]) of 97.6 ± 2.27%, a recovery at 4 h, 1 μM (Stability in plasma [4]) of 101 ± 13% and a recovery at 4 h, 1 μM (Stability in plasma [5]) of 105 ± 4.25%. The recovery at 4 h, 1 μM (Stability in plasma [6]) was 103.7 ± 0.99%, the “Blood-plasma (B/P) ratio” value (Blood-plasma partition) was 0.83 and 0.83 ± 0.03 and the fraction unbound at 1 h, 5 μg/mL ([7]; 5 μg/mL) was 0.09. For the same molecule, the fraction unbound at 1 h, 50 μg/mL ([7]; 50 μg/mL) was 0.017, the remaining at 1 h, 3 µM [8] was 3.7 ± 1.36% and the remaining at 1 h, 3 µM [9] was 26.8 ± 2.37%. The remaining at 1 h, 3 µM [10] was 17.5 ± 0.86%, the remaining at 1 h, 3 µM [11] was 35.5 ± 0.33% and the “Contribution to metabolism of CLBQ14” value (CYP1A2; rhCYP1A2) was “metabolized primarily; also recorded: primary contributors”. The CLBQ14 turnover (CYP1A2; rhCYP1A2, 1 µM, 37°C, 60 mins) was “greater than 50%”, the “Contribution to metabolism of CLBQ14” value (CYP2D6; rhCYP2D6) was “primary contributors” and the CLBQ14 turnover (CYP2D6; rhCYP2D6, 1 µM, 37°C, 60 mins) was “greater than 50%”. The “Contribution to metabolism of CLBQ14” value (CYP2C8) was “may also be a contributor”, the Tmax ([12]; po, 20 mg/kg) was 30 min and the Tmax ([12]; sc, 10 mg/kg) was roughly 55 min. For the same molecule, the “Human hepatic clearance (ClH, human) predicted” value [13] was 0.69 L/h/kg, the “calculated log P” value ([14]; 25°C / room temperature) was 3.92 ± 0.39 and the “calculated pKa” value ([14]; 25°C) was 2.23 ± 0.30. For the same molecule, the “Administered dose excreted unchanged in urine” value [15] was 0.01%, the “Potency against aged non-growing Mtb” value [16] was “increased potency” and the “Potency against replicating Mtb” value ([16]; replicating Mtb) was “great potency”. For the same molecule, the “Selectivity for MtMetAPs over human MetAPs” value [17] was “great selectivity”.

In the case of `CCOCCOCCO` [Transcutol HP], the NOAEL ([18]; 5% solution administered orally to rats for 90 days) is listed as 1% and the LD50 ([18]; acute administration) is listed as greater than 5 g/kg.
